Consider ten molecules from ChEMBL document CHEMBL3399919, “Synthesis, optical properties and preliminary in vitro photodynamic effect of pyridyl and quinoxalyl substituted chlorins” (Bioorg Med Chem, 2015).

Activity calls are given as the source filed them. No cut-off for these calls is given here.

Series [1] deals with HeLa. Put plainly: Dark toxicity against human HeLa cells assessed as cell viability up to 10 uM incubated for 12 hrs under dark conditions by WST-8 assay. Format: cell-based. An outline of the steps:
(§1)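 HeLa (ATCC) grown in EMEM + 10% FBS, 37 °C, 5% CO2, humidified; seeded per well in 96-well plates, 24 h, then medium replaced with fresh medium containing photosensitizer (0–10 μM). Irradiated with 670–710 nm light, 2 J/cm2 over 15 min, or kept dark; then 12 h at 37 °C in dark. WST-8 (CCK-8) added, 2 h; formazan read. DMSO vehicle control, medium+reagent blank; ≥3 repeats, mean.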
(In general: Tetrazolium assays rely on reduction of a dye to a coloured formazan, in cell work by metabolically active cells.)

Series [2] deals with HeLa. Put plainly: Photosensitizing activity against human HeLa cells assessed as reduction in cell viability pre-incubated for 24 hrs followed by 15 mins exposure to 670 to 710 nm light at dose of 2.0 J/cm2 and measured 12 hrs after radiation by WST-8 assay. Format: functional, cell-based. The conditions noted are these: for IC50: light or radiation study. In a few lines: as §1

The test system of series [3] is HeLa. Put plainly: Photosensitizing activity against human HeLa cells assessed as cell viability at 0.05 uM pre-incubated for 24 hrs followed by 15 mins exposure to 670 to 710 nm light at dose of 2.0 J/cm2 and measured 12 hrs after radiation by WST-8 assay. Format: functional. The conditions noted are these: light or radiation study, read-out: Activity. In a few lines:
as §1

Series [4] relates to HeLa. Put plainly: Photosensitizing activity against human HeLa cells assessed as cell viability at 0.1 uM pre-incubated for 24 hrs followed by 15 mins exposure to 670 to 710 nm light at dose of 2.0 J/cm2 and measured 12 hrs after radiation by WST-8 assay. Format: functional. The conditions noted are these: light or radiation study, read-out: Activity. In a few lines: as §1

Series [5] is described as follows: Singlet oxygen generation assessed as comparative absorbance decay of 1,3-diphenylisobenzofuran at 1 uM at 418 nm after photoirradiation at 2.0 J/cm2 for 15 mins by spectrometry. An outline of the steps: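 Photosensitizer at 1 μM with DPBF (50 μM in DMSO), irradiated; visible spectra recorded and normalized DPBF absorbance at 418 nm compared against DPBF-only control, methylene blue as reference; mean of three experiments.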

With `C=Cc1c(C)c2cc3nc(c4c5[nH]c(cc6nc(cc1[nH]2)C(C)=C6CC)c(/C=C/c1ccncc1)c5C(=O)C4)[C@@H](CCC(=O)OC)[C@@H]3C`, the figures for the Activity entry with HeLa [1] and in the series on HeLa [2] were “Non-toxic” and “Dose-dependent effect”, respectively. In the series with HeLa [2], the concentration for half-maximal inhibition (IC50) came to 33 nM. Also, the viability at 0.05 µM with HeLa [3] came to 22.2%. In addition, the viability at 0.1 µM in the series with HeLa [4] worked out at 1.4%. The outcome in series [5] was Active.

Turning to `CCC1=C(C)c2cc3[nH]c(cc4nc(c5c6[nH]c(cc1n2)c(C)c6C(=O)N(OC)C5=O)[C@@H](CCC(=O)OC)[C@@H]4C)c(C)c3/C=C/c1ccc2ccccc2n1`, the Activity entry in the series on HeLa [1] is given as “Non-toxic”. Also, in the series with HeLa [2], the Activity entry was “Dose-dependent effect” and the IC50 is 992 nM. The result in series [5] was Active.

For `C=Cc1c(C)c2cc3nc(c4c5[nH]c(cc6nc(cc1[nH]2)C(C)=C6CC)c(C)c5C(=O)N(Cc1ccncc1)C4=O)[C@@H](CCC(=O)OC)[C@@H]3C`, in the series on HeLa [1], the Activity result is recorded as “Non-toxic”. Further, in the series with HeLa [2], the Activity entry is “Dose-dependent effect” and the IC50 stood at 189 nM. Also, the outcome in series [5] was Active.

On to `CCC1=C(C)c2cc3[nH]c(cc4nc(c5c6[nH]c(cc1n2)c(C)c6C(=O)C5)[C@@H](CCC(=O)OC)[C@@H]4C)c(C)c3/C=C/c1ccncc1`, for which the Activity result in the series with HeLa [1] is on record as “Non-toxic”. Besides, in the series with HeLa [2], the Activity result was “Dose-dependent effect” and the IC50 amounted to 581 nM. In series [5], the outcome was Active.

On to `CCC1=C(C)c2cc3[nH]c(cc4nc(c(CC(=O)OC)c5[nH]c(cc1n2)c(C)c5C(=O)OC)[C@@H](CCC(=O)OC)[C@@H]4C)c(C)c3/C=C/c1ccncc1`, for which the Activity result in the series with HeLa [1] is on record as “Non-toxic”. In addition, in the series with HeLa [2], the Activity entry was “Dose-dependent effect” and the IC50 worked out at 141 nM. In addition, the result in series [5] was Active.

`CCC1=C(C)c2cc3[nH]c(cc4nc(c(CC(=O)OC)c5[nH]c(cc1n2)c(C)c5C(=O)OC)[C@@H](CCC(=O)OC)[C@@H]4C)c(C)c3/C=C/c1ccc2ccccc2n1`: the Activity result with HeLa [1] is reported as “Non-toxic”. In the series on HeLa [2], the Activity entry was “Dose-dependent effect” and the half-maximal inhibitory concentration (IC50) came to 170 nM. For the same molecule, the outcome in series [5] was Active.

On to `CCC1=C(C)c2cc3[nH]c(cc4nc(c5c6[nH]c(cc1n2)c(C)c6C(=O)N(OC)C5=O)[C@@H](CCC(=O)OC)[C@@H]4C)c(C)c3/C=C/c1ccncc1`, for which, in the series on HeLa [1], the Activity result is “Non-toxic”. In addition, in the series with HeLa [2], the Activity entry was “Dose-dependent effect” and the IC50 came out at 3120 nM. Besides, the outcome in series [5] was Active.

As to `C=Cc1c(C)c2cc3nc(c(CC(=O)OC)c4[nH]c(cc5nc(cc1[nH]2)C(C)=C5CC)c(C)c4C(=O)NCc1ccncc1)[C@@H](CCC(=O)OC)[C@@H]3C`, in the series with HeLa [1], the Activity result is “Non-toxic”. For the same molecule, in the series on HeLa [2], the Activity entry is “Dose-dependent effect” and the IC50 is 71 nM. Further, the viability at 0.05 µM in the series with HeLa [3] is 65.5%. Moreover, the viability at 0.1 µM in the series with HeLa [4] stood at 28.1%.

Take `CCC1=C(C)c2cc3[nH]c(cc4nc(c5c6[nH]c(cc1n2)c(C)c6C(=O)C5)[C@@H](CCC(=O)OC)[C@@H]4C)c(C)c3/C=C/c1ccc2ccccc2n1`: the Activity result in the series on HeLa [1] is “Non-toxic”. In the series on HeLa [2], the Activity entry was “Dose-dependent effect” and the IC50 was determined as 631 nM. In addition, in series [5], the result was Active.

Take `CN(C)c1ccc2nc3ccc(=[N+](C)C)cc-3sc2c1`: in series [5], the outcome was Active.

What is called IC50 is the point on the concentration scale where inhibition reaches its midpoint.
